From publication PMC8859983 (Biomaterials science, 2020)
Entries after “also recorded” stand apart in the source; their conditions may differ.

How the values were obtained:
[1] = target: T1, recombinant human MT1-MMP (Homo sapiens, UniProt P50281); experiment: Enzyme kinetics of fluorogenic probes, FRET peptide cleavage assay; format: biochemical; details: for kcat/Km: specificity constant, 15 nM refolded MT1-MMP, 37 °C, pH 8.0, mean ± SD
Outline: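 Refolded His-tagged human MT1-MMP catalytic/hinge construct (E. coli), 15 nM, with 0.5–4.5 μM FRET probes at 37 °C. Initial cleavage rates measured over 28 s. Km and Vmax from Michaelis–Menten fit; kcat = Vmax/[enzyme]. Mean ± SD.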

[2] = test system: recombinant MT1-MMP; experiment: Fluorescence activation; format: biochemical, human; details: for activation efficiency by MT1-MMP / selectivity for MT1-MMP compared with MMP-2: 1 μM probe; for activation efficiency by MT1-MMP: 15 nM MT1-MMP, 7 min incubation at 37 °C; for selectivity for MT1-MMP compared with MMP-2: 15 nM enzyme, 37 °C
Outline: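 Catalysis velocity: FRET probes at 1 μM incubated with 15 nM refolded recombinant MT1-MMP for 7 min at 37 °C. Fluorescence from substrate hydrolysis recorded at the set time.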

[3] = test system: HT-1080 tumor; experiment: Optical in vivo imaging after intratumoral injection; parameters: species or system BALB/c nude mice; details: 50 nmol intratumoral, IVIS; for fluorescence in the tumor site: 0.5–6 h post injection
Outline: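 Subcutaneous HT-1080 xenografts in nude mice; four groups (n = 3) with similar tumor size. Probe or control given intratumorally at 50 nmol. IVIS imaging of FAM (Ex/Em 492/518 nm) at 0.5, 1, 2, 4.5 and 6 h under 2.5% isoflurane in oxygen (1.5 L min⁻¹). Radiant efficiency quantified at tumor site.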

[4] = test system: HT-1080 tumor; experiment: Ex vivo tumor imaging and biodistribution after intravenous injection; format: in vivo, BALB/c nude mice; details: for fluorescence intensity / accumulation in the tumors: tumor cryosections 4.5 h post injection, n = 3 per group
Outline: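 BALB/c nude mice (4 weeks old) given 1×10⁶ HT-1080 cells in PBS subcutaneously, right flank. At tumor volume ~0.5–1 cm³, four groups (n = 3) received 50 nmol probe by tail-vein injection. Tumors harvested 4.5 h later, cryosectioned, stained with DiI (membrane) and DAPI (nuclei), and examined by fluorescence microscopy.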

[5] = test system: HT-1080 cells; experiment: Cell uptake / cell imaging of probes; format: cell-based, human; details: for cell uptake: 5 μM probe, 2 h at 37 °C, FAM fluorescence, confocal imaging
Outline: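 HT-1080 cells in RPMI 1640 with 10% FBS, penicillin and streptomycin at 37 °C, 5% CO₂. Seeded on glass-bottom dishes overnight, then fresh medium. Incubated with 5 μM probe for 2 h at 37 °C, ± 5 μM GM6001. Washed three times with PBS, fixed 10 min in 4% paraformaldehyde, DAPI-stained, then imaged for FAM fluorescence.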

[6] = target: T1, recombinant human MT1-MMP; experiment: Effect of binding peptide on catalysis of P-1 by MT1-MMP; format: biochemical; details: binding peptide 0.47 μM to 640 μM, pre-incubated with MT1-MMP
Outline: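 His-tagged human MT1-MMP catalytic plus hinge domains (Tyr112–Ile318) expressed in E. coli BL21(DE3)pLysS. Purified on Ni-NTA in urea and refolded by gradient dialysis. Enzyme pre-incubated with binding peptide (0.47–640 μM) before cleavage of FRET peptide substrate. Ex 328/Em 393 nm.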

[7] = test system: HUVEC cells; experiment: MTT cell cytotoxicity assay; format: cell-based, human; details: 10 μM to 100 μM, 48 h, Fig. S2
Outline: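 HUVEC seeded at 4×10³–5×10³ cells/well and incubated 12 h. Then exposed to test compound at 10–100 μM for 48 h. MTT (5 mg mL⁻¹ stock in PBS) added for 4 h, formazan dissolved in DMSO, absorbance read at 490 nm.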

Substance: (Mca)-PLGL-(Dpa)-AR-(PEG)24-HWKHLHNTKTFL [Probe P-6]
- kcat/Km [1]: 1110 ± 90 M⁻¹ s⁻¹

Substance: (FAM)-PLGLK-(Dabcyl)-AR-NH2 [Probe P-8]
- activation efficiency by MT1-MMP [2]: lower activation efficiency than P-7
- selectivity for MT1-MMP compared with MMP-2 [2]: higher selectivity for MT1-MMP compared with MMP-2
- substrate inhibition of MT1-MMP ([2]; data not included): induced the substrate inhibition of MT1-MMP at higher concentrations
- fluorescence in the tumor site [3]: hardly detected
- fluorescence intensity / accumulation in the tumors ([4]; 50 nmol i.v.): weaker fluorescence intensities

Substance: (FAM)-PLGLK-(Dabcyl)-AR-HWKHLHNTKTFL [Probe P-9]
- activation efficiency by MT1-MMP [2]: lower activation efficiency than P-7; also recorded: lower activation efficiency by MT1-MMP than P-8
- selectivity for MT1-MMP compared with MMP-2 [2]: higher selectivity for MT1-MMP compared with MMP-2
- substrate inhibition of MT1-MMP ([2]; data not included): induced the substrate inhibition of MT1-MMP at higher concentrations
- fluorescence in the tumor site [3]: hardly detected
- cell uptake [5]: higher cell uptake than P-8

Substance: (Mca)-PLGL-(Dpa)-AR-(PEG)12-HWKHLHNTKTFL [Probe P-5]
- selectivity for MT1-MMP compared with MMP-2 [2]: significantly higher activation folds when incubated with MT1-MMP than with MMP-2
- fold decreased Km value compared with control probe P-1 ([1]; MT1-MMP): 5.4 fold
- fold enhanced hydrolysis rate (kcat) compared with control probe P-1 ([1]; MT1-MMP): 2.5 fold
- fold specificity (kcat/Km) to MT1-MMP compared with control probe P-1 ([1]; MT1-MMP): ~14 fold
- kcat/Km [1]: 6150 ± 440 M⁻¹ s⁻¹

Substance: HWKHLHNTKTFL [MT1-AF7p]
- effect on the catalysis of P-1 by the recombinant MT1-MMP [6]: had no effect

Substance: (FAM)-PLGLK-(Dabcyl)-AR-(PEG)12-HWKHLHNTKTFL [Probe P-7]
- time to maximum fluorescent intensity at tumor ([3]; Ex/Em 492/518 nm, n = 3 per group): about 1 h
- location of the activated probe in frozen tissue slices ([4]; 50 nmol i.v., 4.5 h post injection): located in the cytosol
- fluorescence intensity / accumulation in the tumors ([4]; 50 nmol i.v.): strongest fluorescence intensity
- organs in which the probe was activated (biodistribution) ([4]; 50 nmol, tail vein injection, FAM fluorescence, Fig. S3): predominantly in the tumor, liver, and kidney
- Km value compared with P-5 ([1]; MT1-MMP, Table S1): much higher Km value of P-7 than P-5
- kcat value compared with P-5 ([1]; MT1-MMP, Table S1): higher kcat value than P-5
- cytotoxicity [7]: low toxicity
- cell uptake [5]: much higher cell uptake compared with the control cells MCF-7; also recorded: much higher cell uptake compared with P-8 and P-9
- cell uptake in the presence of MMP inhibitor GM6001 ([5]; HT-1080, 5 μM probe, GM6001 5 μM): decreased

Substance: (Mca)-PLGL-(Dpa)-AR-HWKHLHNTKTFL [Probe P-2]
- probe concentration above which substrate inhibition of MT1-MMP was induced ([2]; data not included): higher than 1.5 μM

Substance: (Mca)-PLGL-(Dpa)-AR-NH2 [Probe P-1, reference compound]
- kcat/Km [1]: 450 ± 30 M⁻¹ s⁻¹

Substance: (Mca)-PLGL-(Dpa)-AR-(PEG)6-HWKHLHNTKTFL [Probe P-4]
- kcat/Km [1]: 4420 ± 370 M⁻¹ s⁻¹
